Here are results for four molecules from publication PMC3321094 (Nature, 2012).

Assay [1] deals with T1, Histone H4K20me3 peptide 14-25 (Homo sapiens, UniProt P62805).
T1 chain: GGAKRHRK(Me3)VLRD
The assay is described as follows: ITC. A general note: Isothermal titration calorimetry measures the heat released or taken up as one component is titrated into another.

The test system of assay [2] is WI38 cells. The experiment in a line: Cell-cycle profile of WI38 cells by flow cytometry. In kind it is cell-based, human. As to conditions: WI38 primary fibroblast, relative to wild-type hORC1. The essentials:
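WI38 cells transiently expressing GFP plus wild-type ORC1 or an H4K20me2-binding-pocket point mutant (Y64A or W88A). Cell-cycle profile determined by flow cytometry, gating on GFP-positive cells so that only transfected cells are scored. Percentage of cells in each cell-cycle phase and the S/G1 ratio are calculated per transfection. Two experiments, s.d. reported.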
In general terms: A flow cytometer gives signals particle by particle.

Assay [3] deals with ORC components (ORC2, ORC3 and ORC5). The assay is described as follows: Affinity purification of FLAG-ORC1 complexes from HT1080 cells. In kind it is cell-based, human. The note with it: vs wild-type ORC1, Western blot. In general terms: In western blotting, separated proteins are transferred to a membrane and probed.
The test system is the same in assay [4]. The assay is described as follows: Affinity purification of FLAG-ORC1 complexes from U2OS cells. The assay is classed as cell-based, human. As to conditions: vs wild-type ORC1, Western blot.
Assay [5] deals with chromatin. The experiment in a line: Small-scale biochemical fractionation: ORC chromatin association. The assay is classed as cell-based, human. As to conditions: cells stably expressing ORC1 protein, in comparison to hORC1; Western blot.
For assay [6], the target named is T2, Histone H4K20me2 peptide 14-25 (Homo sapiens, UniProt P62805).
T2 chain: GGAKRHRK(Me2)VLRD
The experiment in a line: ITC.

Where no end group is shown, it is not given here.

B1: ORC1 BAH domain (hORC1BAH) 1-185 (protein)
chain: MAHYPTRLKTRKTYSWVGRPLLDRKLHYQTYREMCVKTEGCSTEIHIQIGQFVLIEGDDDENPYVAKLLELFEDDSDPPPKKRARVQWFVRFCEVPACKRHLLGRKPGAQEIFWYDYPACDSNINAETIIGLVRVIPLAPKDVVPTNLKNEKTLFVKLSWNEKKFRPLSSELFAELNKPQESAAK
As for B1, the Kd in assay [1] turned out to be 40 µM.

B2: hORC1Y64A: H4K20me2-binding pocket mutant Y64A of human ORC1 (protein, UniProt Q13415 1-861, looked up, variant Y64A)
Origin recognition complex …: MAHYPTRLKTRKTYSWVGRPLLDRKLHYQTYREMCVKTEGCSTEIHIQIGQFVLIEGDDDENPAVAKLLELFEDDSDPPPKKRARVQWFVRFCEVPACKRHLLGRKPGAQEIFWYDYPACDSNINAETIIGLVRVIPLAPKDVVPTNLKNEKTLFVKLSWNEKKFRPLSSELFAELNKPQESAAKCQKPVRAKSKSAESPSWTPAEHVAKRIESRHSASKSRQTPTHPLTPRARKRLELGNLGNPQMSQQTSCASLDSPGRIKRKVAFSEITSPSKRSQPDKLQTLSPALKAPEKTRETGLSYTEDDKKASPEHRIILRTRIAASKTIDIREERTLTPISGGQRSSVVPSVILKPENIKKRDAKEAKAQNEATSTPHRIRRKSSVLTMNRIRQQLRFLGNSKSDQEEKEILPAAEISDSSSDEEEASTPPLPRRAPRTVSRNLRSSLKSSLHTLTKVPKKSLKPRTPRCAAPQIRSRSLAAQEPASVLEEARLRLHVSAVPESLPCREQEFQDIYNFVESKLLDHTGGCMYISGVPGTGKTATVHEVIRCLQQAAQANDVPPFQYIEVNGMKLTEPHQVYVQILQKLTGQKATANHAAELLAKQFCTRGSPQETTVLLVDELDLLWTHKQDIMYNLFDWPTHKEARLVVLAIANTMDLPERIMMNRVSSRLGLTRMCFQPYTYSQLQQILRSRLKHLKAFEDDAIQLVARKVAALSGDARRCLDICRRATEICEFSQQKPDSPGLVTIAHSMEAVDEMFSSSYITAIKNSSVLEQSFLRAILAEFRRSGLEEATFQQIYSQHVALCRMEGLPYPTMSETMAVCSHLGSCRLLLVEPSRNDLLLRVRLNVSQDDVLYALKDE
Regarding B2, in assay [2], the S phase population result is “decreased S phase population” and the “S/G1 ratio (in words)” value was “lower S/G1 ratio”. Moreover, in assay [3], the “efficiency of affinity purification of ORC2, ORC3 and ORC5” value (“efficiency” for short) is “equal to that observed with the wild-type protein”. In addition, the “efficiency” value in assay [4] is recorded as “equal to that observed with the wild-type protein”. For the same molecule, the “ORC1 enrichment at chromatin” value in assay [5] is on record as “considerably reduced”.

B3: hORC1W88A: H4K20me2-binding pocket mutant W88A of human ORC1 (protein, UniProt Q13415 1-861, looked up, variant W88A)
Origin recognition complex …: MAHYPTRLKTRKTYSWVGRPLLDRKLHYQTYREMCVKTEGCSTEIHIQIGQFVLIEGDDDENPYVAKLLELFEDDSDPPPKKRARVQAFVRFCEVPACKRHLLGRKPGAQEIFWYDYPACDSNINAETIIGLVRVIPLAPKDVVPTNLKNEKTLFVKLSWNEKKFRPLSSELFAELNKPQESAAKCQKPVRAKSKSAESPSWTPAEHVAKRIESRHSASKSRQTPTHPLTPRARKRLELGNLGNPQMSQQTSCASLDSPGRIKRKVAFSEITSPSKRSQPDKLQTLSPALKAPEKTRETGLSYTEDDKKASPEHRIILRTRIAASKTIDIREERTLTPISGGQRSSVVPSVILKPENIKKRDAKEAKAQNEATSTPHRIRRKSSVLTMNRIRQQLRFLGNSKSDQEEKEILPAAEISDSSSDEEEASTPPLPRRAPRTVSRNLRSSLKSSLHTLTKVPKKSLKPRTPRCAAPQIRSRSLAAQEPASVLEEARLRLHVSAVPESLPCREQEFQDIYNFVESKLLDHTGGCMYISGVPGTGKTATVHEVIRCLQQAAQANDVPPFQYIEVNGMKLTEPHQVYVQILQKLTGQKATANHAAELLAKQFCTRGSPQETTVLLVDELDLLWTHKQDIMYNLFDWPTHKEARLVVLAIANTMDLPERIMMNRVSSRLGLTRMCFQPYTYSQLQQILRSRLKHLKAFEDDAIQLVARKVAALSGDARRCLDICRRATEICEFSQQKPDSPGLVTIAHSMEAVDEMFSSSYITAIKNSSVLEQSFLRAILAEFRRSGLEEATFQQIYSQHVALCRMEGLPYPTMSETMAVCSHLGSCRLLLVEPSRNDLLLRVRLNVSQDDVLYALKDE
On to B3, for which the S phase population entry in assay [2] is listed as “decreased S phase population”. The “S/G1 ratio (in words)” value in assay [2] was “lower S/G1 ratio”. Also, the “efficiency” value in assay [3] and in assay [4] was “equal to that observed with the wild-type protein” in each case. Further, in assay [5], the “ORC1 enrichment at chromatin” value is recorded as “considerably reduced”.

B4: ORC1 BAH domain (mORC1BAH) 9-170 (protein)
chain: KTRQTFSWVGRPLPNRKQFQQMYREICMKINDGSEIHIKVGQFVLIQGEDNKKPYVAKLIELFQNGAEVPPKKCARVQWFVRFLEIPVSKRHLLGRSPPAQEIFWYDCSDWDNKINVETIIGPVQVVALAPEEVIPVDQKSEETLFVKLSWNKKDFAPLPPE
The molecule B4 yielded a Kd in assay [6] of 9.6 µM. This counts as single-digit micromolar.

As a reminder, the Kd is the free concentration of one partner at which half of the binding sites on the other are occupied at equilibrium, for simple one-to-one binding. The low end stands for tighter binding, the high end for weaker binding.
